From ChEMBL document CHEMBL1800057, “Discovery of dual inducible/neuronal nitric oxide synthase (iNOS/nNOS) inhibitor development candidate 4-((2-cyclobutyl-1H-imidazo[4,5-b]pyrazin-1-yl)methyl)-7,8-difluoroquinolin-2(1H)-one (KD7332) part 2: identification of a novel, potent, and selective series of benzimidazole-quinolinone …” (J Med Chem, 2010)

Key:
[1] = molecular target: Nitric oxide synthase, inducible (Homo sapiens, UniProt P35228); experiment: Inhibition of human iNOS expressed in HEK293 cells assessed as inhibition of nitric oxide production after 18 hrs using 2,3-diaminonaphthalene by fluorescence assay; assay type: cell-based
Nitric oxide synthase, inducible, sequence (P35228 whole entry): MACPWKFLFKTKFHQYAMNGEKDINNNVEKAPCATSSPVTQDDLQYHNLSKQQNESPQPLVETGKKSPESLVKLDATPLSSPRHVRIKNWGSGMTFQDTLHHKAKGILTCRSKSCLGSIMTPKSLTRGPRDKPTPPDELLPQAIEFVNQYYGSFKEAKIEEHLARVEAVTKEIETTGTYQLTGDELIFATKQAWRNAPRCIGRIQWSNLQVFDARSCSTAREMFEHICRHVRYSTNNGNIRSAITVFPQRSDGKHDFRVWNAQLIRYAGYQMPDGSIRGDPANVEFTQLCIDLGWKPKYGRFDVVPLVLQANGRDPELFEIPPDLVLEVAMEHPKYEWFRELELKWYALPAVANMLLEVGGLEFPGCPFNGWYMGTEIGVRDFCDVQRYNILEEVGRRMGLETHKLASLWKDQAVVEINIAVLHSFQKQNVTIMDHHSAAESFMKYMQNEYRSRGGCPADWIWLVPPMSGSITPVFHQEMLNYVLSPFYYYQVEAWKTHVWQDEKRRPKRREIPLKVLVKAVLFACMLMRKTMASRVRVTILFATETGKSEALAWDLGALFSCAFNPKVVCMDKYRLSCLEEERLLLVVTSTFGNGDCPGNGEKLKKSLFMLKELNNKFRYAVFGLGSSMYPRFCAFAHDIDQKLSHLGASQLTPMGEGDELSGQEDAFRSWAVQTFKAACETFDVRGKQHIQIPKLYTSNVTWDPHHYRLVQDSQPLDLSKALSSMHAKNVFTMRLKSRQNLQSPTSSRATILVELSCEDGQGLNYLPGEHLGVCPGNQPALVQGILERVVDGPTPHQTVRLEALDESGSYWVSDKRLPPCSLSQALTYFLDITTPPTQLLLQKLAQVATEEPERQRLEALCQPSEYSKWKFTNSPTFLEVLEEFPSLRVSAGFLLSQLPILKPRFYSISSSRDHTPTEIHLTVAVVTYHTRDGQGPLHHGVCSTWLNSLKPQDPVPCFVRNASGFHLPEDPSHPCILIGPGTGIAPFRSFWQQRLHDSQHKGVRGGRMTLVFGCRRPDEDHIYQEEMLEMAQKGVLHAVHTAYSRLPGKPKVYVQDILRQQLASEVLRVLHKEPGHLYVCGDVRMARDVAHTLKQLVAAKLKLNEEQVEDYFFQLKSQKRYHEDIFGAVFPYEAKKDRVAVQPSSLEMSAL
Method in brief: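 HEK293 cells grown to ~70% confluence in DMEM/10% FBS with pen/strep, transiently transfected with 10 μg human or murine iNOS plasmid plus Fugene 6 for 4 h at 37 °C, 10% CO2. Cells replated at 5e5 cells/mL and dosed with compound at once; 1400W (100 μM final) as positive control. After 18 h, DAN (10 μg/mL final) in HCl (0.1 N final) added for 20 min at room temperature. Fluorescence read after NaOH (0.12 N final).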

[2] = molecular target: T1, Nitric oxide synthase 1 (Homo sapiens, UniProt P29475); experiment: Inhibition of human nNOS expressed in HEK293 cells assessed as inhibition ionomycin induced nitric oxide production incubated for 24 hrs measured after 18 hrs of ionomycin challenge using 2,3-diaminonaphthalene by fluorescence assay; assay type: cell-based
T1 sequence (P29475 whole entry): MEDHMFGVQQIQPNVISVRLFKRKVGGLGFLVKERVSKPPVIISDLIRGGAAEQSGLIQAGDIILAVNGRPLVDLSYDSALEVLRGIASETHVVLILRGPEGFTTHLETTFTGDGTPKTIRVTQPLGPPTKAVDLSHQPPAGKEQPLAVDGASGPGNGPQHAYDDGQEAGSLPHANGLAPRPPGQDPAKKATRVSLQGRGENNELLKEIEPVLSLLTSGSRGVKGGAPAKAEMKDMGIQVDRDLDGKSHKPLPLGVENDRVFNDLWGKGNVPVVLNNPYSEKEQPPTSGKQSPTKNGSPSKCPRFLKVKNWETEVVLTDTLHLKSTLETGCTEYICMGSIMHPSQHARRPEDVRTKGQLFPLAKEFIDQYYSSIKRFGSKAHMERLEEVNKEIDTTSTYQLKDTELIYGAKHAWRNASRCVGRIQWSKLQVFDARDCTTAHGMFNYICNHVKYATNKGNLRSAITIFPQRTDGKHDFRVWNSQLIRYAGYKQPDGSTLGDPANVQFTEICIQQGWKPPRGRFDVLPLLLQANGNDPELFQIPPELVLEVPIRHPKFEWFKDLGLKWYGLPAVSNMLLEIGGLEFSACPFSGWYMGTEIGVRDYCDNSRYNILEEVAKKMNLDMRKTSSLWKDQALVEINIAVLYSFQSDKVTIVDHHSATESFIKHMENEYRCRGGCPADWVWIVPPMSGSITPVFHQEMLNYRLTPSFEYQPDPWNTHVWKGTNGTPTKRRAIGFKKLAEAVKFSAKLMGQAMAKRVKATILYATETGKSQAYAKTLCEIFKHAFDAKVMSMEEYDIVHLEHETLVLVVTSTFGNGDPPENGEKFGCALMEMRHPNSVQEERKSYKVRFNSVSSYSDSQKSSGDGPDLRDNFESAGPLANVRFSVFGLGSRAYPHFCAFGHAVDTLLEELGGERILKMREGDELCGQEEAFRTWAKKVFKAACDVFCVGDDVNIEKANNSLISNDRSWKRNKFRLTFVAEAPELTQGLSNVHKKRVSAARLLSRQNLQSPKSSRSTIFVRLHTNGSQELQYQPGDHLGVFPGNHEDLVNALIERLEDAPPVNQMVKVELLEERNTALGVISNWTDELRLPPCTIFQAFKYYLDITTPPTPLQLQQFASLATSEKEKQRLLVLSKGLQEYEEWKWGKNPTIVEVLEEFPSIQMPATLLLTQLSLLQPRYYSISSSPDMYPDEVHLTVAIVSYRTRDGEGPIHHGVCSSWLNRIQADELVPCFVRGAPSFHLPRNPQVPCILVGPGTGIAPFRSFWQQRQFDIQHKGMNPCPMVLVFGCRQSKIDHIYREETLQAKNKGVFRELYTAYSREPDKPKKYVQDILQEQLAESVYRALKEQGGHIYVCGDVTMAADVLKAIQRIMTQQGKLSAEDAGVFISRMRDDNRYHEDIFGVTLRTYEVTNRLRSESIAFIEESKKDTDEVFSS
Method in brief: (§1)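 HEK293 cells transfected for 4 h at 37 °C with human nNOS (10 μg) or human eNOS (15 μg) plasmid (Fugene 6, 3:1). Cells replated at 5e5 cells/mL and dosed with compound at once; SEITU (100 μM final) as positive control. After 24 h, cells activated with A23187 (83 nM final) for eNOS or ionomycin (30 μM final) for nNOS. NO read 18 h later as nitrite-DAN fluorescence.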

[3] = molecular target: T2, Nitric oxide synthase 3 (Homo sapiens, UniProt P29474); experiment: Inhibition of human eNOS expressed in HEK293 cells assessed as inhibition A23187 induced nitric oxide production incubated for 24 hrs measured after 18 hrs of […] challenge using 2,3-diaminonaphthalene by fluorescence assay; assay type: cell-based; method in brief: as §1
T2 sequence (P29474 whole entry): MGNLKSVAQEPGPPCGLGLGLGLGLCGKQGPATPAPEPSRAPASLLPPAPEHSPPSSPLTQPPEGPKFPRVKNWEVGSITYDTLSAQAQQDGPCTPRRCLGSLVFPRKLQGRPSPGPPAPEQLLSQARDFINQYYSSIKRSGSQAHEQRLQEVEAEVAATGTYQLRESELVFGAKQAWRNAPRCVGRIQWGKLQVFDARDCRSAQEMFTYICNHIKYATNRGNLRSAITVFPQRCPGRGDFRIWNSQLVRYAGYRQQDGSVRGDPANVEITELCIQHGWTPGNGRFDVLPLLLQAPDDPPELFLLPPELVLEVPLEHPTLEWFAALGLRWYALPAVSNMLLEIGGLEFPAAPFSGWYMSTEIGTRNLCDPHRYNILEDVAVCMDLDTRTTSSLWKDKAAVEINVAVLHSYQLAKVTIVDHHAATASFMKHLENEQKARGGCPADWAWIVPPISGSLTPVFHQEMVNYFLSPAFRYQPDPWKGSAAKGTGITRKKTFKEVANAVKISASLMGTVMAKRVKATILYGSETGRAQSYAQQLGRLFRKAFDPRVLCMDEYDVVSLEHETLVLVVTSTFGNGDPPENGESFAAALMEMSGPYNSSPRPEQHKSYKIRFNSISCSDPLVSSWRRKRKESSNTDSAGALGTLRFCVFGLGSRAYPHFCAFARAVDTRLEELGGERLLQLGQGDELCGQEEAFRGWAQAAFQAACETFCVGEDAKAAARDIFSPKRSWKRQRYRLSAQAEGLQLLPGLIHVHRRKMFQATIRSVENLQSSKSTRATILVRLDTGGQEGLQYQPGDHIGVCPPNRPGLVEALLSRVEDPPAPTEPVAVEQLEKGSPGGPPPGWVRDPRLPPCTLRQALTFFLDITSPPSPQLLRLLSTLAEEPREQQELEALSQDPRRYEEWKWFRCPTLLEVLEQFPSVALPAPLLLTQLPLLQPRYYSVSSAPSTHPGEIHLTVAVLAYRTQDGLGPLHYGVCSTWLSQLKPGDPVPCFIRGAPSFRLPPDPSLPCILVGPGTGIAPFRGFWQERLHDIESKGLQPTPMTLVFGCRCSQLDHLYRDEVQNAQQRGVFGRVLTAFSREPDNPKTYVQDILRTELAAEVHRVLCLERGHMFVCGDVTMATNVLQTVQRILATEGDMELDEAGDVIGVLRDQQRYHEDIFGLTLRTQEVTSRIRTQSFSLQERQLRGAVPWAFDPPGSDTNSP

[4] = tested on: Liver; experiment: Half life in mouse liver microsomes assessed as formation of oxidation product and glucuronide conjugate; assay type: ADME, Microsome
Method in brief: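 Mouse liver microsomes run under combined phase I oxidation and phase II glucuronide conjugation; half-life reported in minutes.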

[5] = species: Homo sapiens; experiment: Ratio of IC50 for human eNOS to EC50 for human iNOS
[6] = species: Homo sapiens; experiment: Ratio of IC50 for human nNOS to EC50 for human iNOS
[7] = molecular target: T3, Nitric oxide synthase 3 (Homo sapiens) (UniProt P29474); experiment: Inhibition of human eNOS expressed in HEK293 cells assessed as inhibition A23187 induced nitric oxide production at 100 uM incubated for 24 hrs measured after 18 hrs of […] challenge using 2,3-diaminonaphthalene by fluorescence assay; assay type: cell-based
T3 sequence (whole entry): T2 sequence (P29474 whole entry)

[8] = molecular target: T1, Nitric oxide synthase 1; experiment: Inhibition of human nNOS expressed in HEK293 cells assessed as inhibition ionomycin induced nitric oxide production at 10 uM incubated for 24 hrs measured after 18 hrs of ionomycin challenge using 2,3-diaminonaphthalene by fluorescence assay; assay type: cell-based

Row | EC50 [1] [µM] | EC50 [2] [µM] | EC50 [3] [µM] | t1/2 [4] [h] | Ratio EC50 [5] | Ratio EC50 [6] | inhibition [7] [%] | inhibition [8] [%] | Structure (SMILES)
1 | 12 | > 10 | > 100 | > 2 | > 8 | > 1 | < 50 | < 50 | Cc1ccncc1-c1nc2ccccc2n1Cc1cc(=O)[nH]c2c(F)c(F)ccc12
2 | 8.9 | 5 | > 100 | > 2 | > 11 | 0.6 | < 50 | – | O=c1cc(Cn2c(C3CCCCC3)nc3ccccc32)c2ccc(F)c(F)c2[nH]1
3 | – | – | – | – | > 460 | 14 | – | – | O=c1cc(Cn2c(C3CC(F)(F)C3)nc3nccnc32)c2cccc(F)c2[nH]1
4 | 1.36 | 0.65 | > 100 | > 2 | > 74 | 0.5 | < 50 | – | CC(C)CCc1nc2ccccc2n1Cc1cc(=O)[nH]c2c(F)c(F)ccc12
5 | 0.21 | 1.3 | > 100 | > 2 | > 480 | 6.2 | < 50 | – | COc1ccnc2c1nc(C1CCC1)n2Cc1cc(=O)[nH]c2c(F)c(F)ccc12
6 | 9.3 | > 10 | > 100 | > 2 | > 11 | > 1 | < 50 | < 50 | O=c1cc(Cn2c(-c3cccnc3)nc3ccccc32)c2ccc(F)c(F)c2[nH]1
7 | 0.27 | 0.76 | > 100 | 0.6 | > 370 | 2.8 | < 50 | – | O=c1cc(Cn2c(C3CCC3)nc3c(Cl)ccnc32)c2ccc(F)c(F)c2[nH]1
8 | 0.73 | 0.69 | 1.3 | > 2 | 1.8 | 0.9 | – | – | CCCc1nc2ccccc2n1Cc1cc(=O)[nH]c2c(F)c(F)ccc12
9 | 0.54 | 0.65 | 2.9 | 0.467 | 5.4 | 1.2 | – | – | O=c1cc(Cn2c(CC3CCC3)nc3ccccc32)c2ccc(F)c(F)c2[nH]1
10 | 18 | 24 | 21 | > 2 | 1.2 | 1.3 | – | – | O=c1cc(Cn2c(C3CCC3)nc3cnccc32)c2ccc(F)c(F)c2[nH]1
11 | 0.85 | 0.61 | 13 | > 2 | 15 | 0.7 | – | – | CC(C)c1nc2nccnc2n1Cc1cc(=O)[nH]c2c(F)c(F)ccc12
12 | 0.59 | 0.52 | 8.8 | > 2 | 15 | 0.9 | – | – | O=c1cc(Cn2c(C3CCC3)nc3ncccc32)c2ccc(F)c(F)c2[nH]1
13 | 0.75 | 0.77 | > 100 | > 2 | > 133 | 1 | < 50 | – | O=c1cc(Cn2c(C3CCCC3)nc3ccccc32)c2ccc(F)c(F)c2[nH]1
14 | 0.29 | 6.8 | > 100 | > 2 | > 350 | 23 | – | – | CC(C)Cc1nc2nccnc2n1Cc1cc(=O)[nH]c2c(F)cccc12
15 | 4.3 | > 10 | 1.6 | > 2 | 0.4 | > 2 | – | < 50 | CCc1nc2ccccc2n1Cc1cc(=O)[nH]c2c(F)c(F)ccc12
16 | 0.18 | 1.3 | > 100 | 0.833 | > 560 | 7.2 | < 50 | – | O=c1cc(Cn2c(C3CCC3)nc3cccnc32)c2ccc(F)c(F)c2[nH]1
17 | 0.34 | 0.99 | 1.3 | > 2 | 3.8 | 2.9 | – | – | Cc1cnccc1-c1nc2ccccc2n1Cc1cc(=O)[nH]c2c(F)c(F)ccc12
18 | 0.6 | 0.95 | 3.9 | > 2 | 6.5 | 1.6 | – | – | O=c1cc(Cn2c(CC3CC3)nc3ccccc32)c2ccc(F)c(F)c2[nH]1
19 | 0.15 | 2 | > 100 | 1.43 | > 670 | 13 | < 50 | – | O=c1cc(Cn2c(C3CCC3)nc3c(C(F)(F)F)ccnc32)c2ccc(F)c(F)c2[nH]1
20 | 0.28 | 1 | > 100 | > 2 | > 360 | 3.6 | – | – | O=c1cc(Cn2c(C3CCCC3)nc3nccnc32)c2ccc(F)c(F)c2[nH]1
21 | 1.6 | 1.4 | 6.8 | > 2 | 4.3 | 0.9 | – | – | O=c1cc(Cn2c(C3CC3)nc3ccccc32)c2ccc(F)c(F)c2[nH]1
22 | 0.12 | 1.1 | 9.2 | > 2 | 77 | 9.2 | – | – | O=c1cc(Cn2c(C3CC(F)(F)C3)nc3nccnc32)c2ccc(F)c(F)c2[nH]1
23 | 5.9 | > 10 | 5.8 | > 2 | 1 | 5.3 | – | < 50 | Cn1cncc1-c1nc2ccccc2n1Cc1cc(=O)[nH]c2c(F)c(F)ccc12
24 | 3.7 | 4.3 | 15 | > 2 | 4.1 | 1.2 | – | – | Cc1ncsc1-c1nc2ccccc2n1Cc1cc(=O)[nH]c2c(F)cccc12
25 | – | – | – | – | 440 | 3.4 | – | – | CC(C)Cc1nc2nccnc2n1Cc1cc(=O)[nH]c2c(F)c(F)ccc12
26 | 0.46 | 0.73 | > 100 | – | > 220 | 1.6 | < 50 | – | O=c1cc(Cn2c(C3CCC3)nc3ccncc32)c2ccc(F)c(F)c2[nH]1
27 | 0.27 | 1.6 | > 100 | 1.53 | > 800 | – | < 50 | – | Cc1ccnc2c1nc(C1CCC1)n2Cc1cc(=O)[nH]c2c(F)c(F)ccc12
28 | 2.2 | 2.9 | 4.2 | 1.07 | 1.9 | 1.3 | – | – | O=c1cc(Cn2c(-c3ccncc3)nc3ccccc32)c2ccc(F)c(F)c2[nH]1
29 | – | – | – | – | > 500 | > 50 | – | – | Cc1ncsc1C(=O)N(Cc1cc(=O)[nH]c2c(F)cccc12)c1ccccc1
